The results in this text go back to ChEMBL document CHEMBL4393670 (J Med Chem, 2019).

In series [1] the target is T1, Proteasome Macropain subunit MB1 (Homo sapiens, UniProt P28074).
T1 sequence (P28074 whole entry): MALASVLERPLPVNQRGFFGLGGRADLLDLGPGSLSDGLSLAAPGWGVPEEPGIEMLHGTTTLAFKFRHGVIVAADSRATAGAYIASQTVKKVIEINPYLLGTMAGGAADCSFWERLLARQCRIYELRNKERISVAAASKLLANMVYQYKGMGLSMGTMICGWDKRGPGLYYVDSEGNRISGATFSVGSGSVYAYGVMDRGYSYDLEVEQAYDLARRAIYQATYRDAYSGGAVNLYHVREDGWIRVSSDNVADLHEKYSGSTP
Briefly: Inhibition of 20S proteasome beta5 subunit in human RPMI8226 cell lysate using Suc-LLVY-AMC as substrate pretreated for 1 hr followed by substrate addition and measured at 1 min interval by fluorescence assay. It is filed as subcellular.

The subject of series [2] is NCI-H727. The series is described as follows: Cytotoxicity against human NCI-H727 cells after 72 hrs by CellTiter 96 AQueous one solution cell proliferation assay. To be noted: NCI-H727, 72 h. In kind it is functional, cell-based. The method, boiled down:
(§1)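 Cells in RPMI1640 with 10% FBS; H23 plated at 5000, H727, RPMI8226 and the Cfz-resistant subline at 10 000 cells/well. Resistant subline adapted to stepwise Cfz up to 80 nM over ~6 months, kept in 80 nM, then Cfz-free ~1 week before testing.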

The species named for series [3] is Homo sapiens. Briefly: Cytotoxicity against human Btz-resistant multiple myeloma cells at 10 uM after 48 hrs by CellTiter Glo luminescent cell viability assay. In general terms: In ATP-based viability assays light output follows the ATP content of the culture.
The species entered for series [4] is Homo sapiens. Briefly: Cytotoxicity against human multiple myeloma cells at 10 uM after 48 hrs by CellTiter Glo luminescent cell viability assay.
Another series deals with NCI-H23. The series is described as follows: Cytotoxicity against human NCI-H23 cells after 72 hrs by CellTiter 96 AQueous one solution cell proliferation assay. In kind it is functional, cell-based. Conditions: NCI-H23, 72 h. Summed up:
as §1

The next series concerns RPMI-8226. Briefly: Cytotoxicity against human RPMI8226 cells after 72 hrs by CellTiter 96 AQueous one solution cell proliferation assay. In kind it is functional, cell-based. To be noted: RPMI-8226, 72 h. The method, boiled down:
as §1

A short description of series [5]: Cytotoxicity against human RPMI8226/Cfzr cells after 72 hrs by CellTiter 96 AQueous one solution cell proliferation assay. It is filed as functional, cell-based. To be noted: RPMI-8226, 72 h. Summed up: as §1
A short description of series [6]: Selectivity ratio of IC50 for human NCI-H727 cells to IC50 for human NCI-H23 cells. In kind it is functional.
Series [7] can be described thus: Selectivity ratio of IC50 for human RPMI8226/Cfzr cells to IC50 for human RPMI8226 cells. It is filed as functional.
Series [8] deals with T2, Proteasome subunit beta type-9 (Homo sapiens, UniProt P28065).
T2 sequence (P28065 whole entry): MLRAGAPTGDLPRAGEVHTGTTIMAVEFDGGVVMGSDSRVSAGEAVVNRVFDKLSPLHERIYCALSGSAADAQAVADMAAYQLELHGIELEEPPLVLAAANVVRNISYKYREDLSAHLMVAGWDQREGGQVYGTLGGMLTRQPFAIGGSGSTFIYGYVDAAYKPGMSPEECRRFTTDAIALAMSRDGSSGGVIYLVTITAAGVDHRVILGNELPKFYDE
Briefly: Inhibition of purified human 20S immunoproteasome beta1 subunit using Ac-Pro-Ala-Leu-AMC as substrate pretreated for 1 hr followed by substrate addition and measured at 1 min interval by fluorescence assay.

Series [9] deals with ATP-dependent translocase ABCB1 (Homo sapiens, UniProt P08183). Briefly: Inhibition of P-gp in human RPMI8226/Cfzr cells assessed as potentiation of carfilzomib-induced cytotoxicity at 7.5 uM measured after 72 hrs by CellTiter 96 AQueous one solution cell proliferation assay. In kind it is cell-based.
Chain of ATP-dependent translocase ABCB1 (P08183 whole entry): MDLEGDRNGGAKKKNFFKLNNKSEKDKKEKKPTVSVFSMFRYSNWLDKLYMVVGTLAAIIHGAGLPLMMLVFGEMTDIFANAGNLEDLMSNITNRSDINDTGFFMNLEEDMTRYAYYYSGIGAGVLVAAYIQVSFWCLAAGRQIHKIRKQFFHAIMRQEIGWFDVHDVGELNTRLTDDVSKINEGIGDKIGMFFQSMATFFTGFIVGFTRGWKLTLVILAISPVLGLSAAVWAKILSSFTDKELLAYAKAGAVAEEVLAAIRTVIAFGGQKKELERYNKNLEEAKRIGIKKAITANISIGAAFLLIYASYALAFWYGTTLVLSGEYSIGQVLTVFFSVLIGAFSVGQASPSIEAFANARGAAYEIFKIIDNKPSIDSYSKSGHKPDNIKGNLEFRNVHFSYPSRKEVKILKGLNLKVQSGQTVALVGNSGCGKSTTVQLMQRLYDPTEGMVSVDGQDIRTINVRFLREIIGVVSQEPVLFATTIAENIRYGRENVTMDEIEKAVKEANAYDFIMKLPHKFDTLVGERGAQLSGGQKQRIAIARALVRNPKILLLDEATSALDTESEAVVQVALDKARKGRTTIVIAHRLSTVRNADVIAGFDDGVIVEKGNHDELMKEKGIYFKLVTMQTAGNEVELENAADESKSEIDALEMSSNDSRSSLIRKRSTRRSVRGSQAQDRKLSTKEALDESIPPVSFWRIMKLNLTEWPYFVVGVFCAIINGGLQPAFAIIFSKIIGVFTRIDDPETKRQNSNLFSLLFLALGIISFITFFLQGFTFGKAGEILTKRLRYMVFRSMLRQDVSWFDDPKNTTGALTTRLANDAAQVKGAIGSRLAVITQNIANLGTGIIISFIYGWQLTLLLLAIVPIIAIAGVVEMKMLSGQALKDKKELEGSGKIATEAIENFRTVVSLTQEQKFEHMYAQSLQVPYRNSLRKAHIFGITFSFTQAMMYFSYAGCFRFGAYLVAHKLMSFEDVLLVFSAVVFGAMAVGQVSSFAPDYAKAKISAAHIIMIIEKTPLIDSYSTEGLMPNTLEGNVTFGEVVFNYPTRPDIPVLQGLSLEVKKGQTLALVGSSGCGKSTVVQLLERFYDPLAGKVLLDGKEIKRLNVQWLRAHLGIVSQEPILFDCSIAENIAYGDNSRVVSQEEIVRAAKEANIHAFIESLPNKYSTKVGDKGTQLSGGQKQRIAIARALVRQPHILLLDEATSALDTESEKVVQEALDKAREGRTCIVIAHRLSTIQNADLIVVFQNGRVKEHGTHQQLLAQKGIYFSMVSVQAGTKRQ
The nature of series [10]: Potency index, ratio of carfilzomib IC50 to test compound IC50 for human RPMI8226/Cfzr cells. It is filed as functional.
The nature of series [11]: Stability in Sprague-Dawley rat liver homogenate at 1 uM measured up to 20 mins by LC-MS/MS analysis.
For series [12], the system named is NCI-H727. Briefly: Potency index, ratio of carfilzomib IC50 to test compound IC50 for human NCI-H727 cells. It is filed as functional.
Series [13] in a line: Half life in patient with relapsed and refractory multiple myeloma. In kind it is ADME. To be noted: human, in vivo.

Active and inactive are the calls of the source. Residues, ends and D or L forms follow the SMILES beside them. *: point of attachment. Cbz = O=C(OCc1ccccc1)*; Boc = CC(C)(C)OC(=O)*; OBn = c1ccc(CO*)cc1; OtBu = CC(C)(C)O*

What is called IC50 is the point on the concentration scale where inhibition reaches its midpoint. As for `COC[C@]1(C(=O)[C@H](CC(C)C)NC(=O)[C@H](Cc2ccccc2)NC(=O)[C@H](CC(C)C)NC(=O)[C@H](CCc2ccccc2)NC(=O)CN2CCOCC2)CO1`, in series [1], the IC50 is over 1000 nM.

As to `CCCCCCC(=O)N[C@@H](C)C(=O)N[C@@H](CC(C)C)C(=O)[C@@]1(CO[Si](C)(C)C(C)(C)C)CO1`, the IC50 with NCI-H727 [2] was 5210 nM; in the series with NCI-H23, 3370 nM; in the series on RPMI-8226, 2140 nM; in series [5], 2140 to 3720 nM; in series [1], over 10000 nM; in [8], 140 nM. Moreover, the result in the series filed under Homo sapiens [3] and in the series listed under Homo sapiens [4] was Active. Moreover, the “Ratio IC50” value in [6] stood at 1.5; in series [7], 1.7.

With `CC(C)C[C@@H](C=O)NC(=O)[C@H](CC(C)C)NC(=O)[C@H](CC(C)C)NC(=O)OCc1ccccc1` [MG-132] (Cbz-Leu-Leu-Leu-aldehyde), the IC50 was found to be 980 nM with NCI-H727 [2] and 480 nM in the series on NCI-H23. Besides, the “Ratio IC50” value in series [6] was determined as 2.

On to `CC(C)C[C@H](NC(=O)[C@H](CCc1ccccc1)NC(=O)CN1CCOCC1)C(=O)N[C@@H](Cc1ccccc1)C(=O)N[C@@H](CC(C)C)C(=O)[C@@]1(CO[Si](c2ccccc2)(c2ccccc2)C(C)(C)C)CO1`, for which the IC50 in the series with NCI-H727 [2] is over 10000 nM; in the series with NCI-H23, over 10000 nM; in series [1], 112 nM.

Take `COCCOCOC[C@]1(C(=O)[C@H](CC(C)C)NC(=O)[C@H](Cc2ccccc2)NC(=O)[C@H](CC(C)C)NC(=O)[C@H](CCc2ccccc2)NC(=O)CN2CCOCC2)CO1`: the IC50 in [1] was over 1000 nM.

Take `CC(C)(C)OC(=O)N[C@@H](CC(=O)OCc1ccccc1)C(=O)N[C@@H](CCCCNC(=O)OCc1ccccc1)C(=O)OC(C)(C)C` [REVERSIN 121] (Boc-Asp(OBn)-Lys(Cbz)-OtBu): the “inhibition (INH)” value in series [9] is “Active”.

In the case of `CC[C@H](C)[C@H](NC(=O)[C@H]([C@@H](C)CC)N(C)C(C)=O)C(=O)N[C@H](C(=O)N[C@@H](CC(C)C)C(=O)[C@@]1(C)CO1)[C@@H](C)O` [EPOXOMYCIN], the IC50 in the series with RPMI-8226 was 11 nM; in series [5] it was 541 nM. The “Ratio IC50” value in series [7] stood at 49.2.

Take `CCCCCCC(=O)N[C@@H](CO)C(=O)N[C@@H](CC(C)C)C(=O)[C@@]1(COCOCCOC)CO1`: the IC50 in the series with NCI-H727 [2] worked out at 4490 nM; in the series with NCI-H23, 3400 nM; in the series with RPMI-8226, 2080 nM; in [5] it was 3410 nM. Moreover, the result in the series listed under Homo sapiens [3] and in the series filed under Homo sapiens [4] was Active. Also, the “Ratio IC50” value worked out at 1.3 in [6] and 1.6 in [7].

In the case of `CC(C)C[C@H](NC(=O)[C@H](CCc1ccccc1)NC(=O)CN1CCOCC1)C(=O)N[C@@H](Cc1ccccc1)C(=O)N[C@@H](CC(C)C)C(=O)[C@@]1(CO)CO1`, the IC50 with NCI-H727 [2] was 61 nM; in the series on NCI-H23 it was 29.4 nM; in [5] it was 106 nM; in series [1], 2.1 nM; in [8] it was 743 nM. Besides, the figures for the “Ratio IC50” value (in series [10]; with NCI-H727 [12]) were 3 and 10, respectively. In [11], the Stability result is on record as “Stable”.

As a reminder, the half-life is the time needed for the level to fall by half in the phase considered. High values mean slow loss, low ones fast loss. Take `CC(C)C[C@H](NC(=O)[C@H](CCc1ccccc1)NC(=O)CN1CCOCC1)C(=O)N[C@@H](Cc1ccccc1)C(=O)N[C@@H](CC(C)C)C(=O)[C@@]1(C)CO1` [CARFILZOMIB]: the IC50 was 610 to 611 nM with NCI-H727 [2], 18 to 18.3 nM with NCI-H23, 7 nM with RPMI-8226 and 269 to 270 nM in [5]. In addition, the Stability result in series [11] is recorded as “Stable”. In series [13], this compound showed a half-life of under 1 h.

`CC(C)C[C@H](NC(=O)[C@H](CCc1ccccc1)NC(=O)CN1CCOCC1)C(=O)N[C@@H](Cc1ccccc1)C(=O)N[C@@H](CC(C)C)C(=O)[C@@]1(COS(C)(=O)=O)CO1`: the results for the IC50 (in the series with NCI-H727 [2]; with NCI-H23; in [1]) were 834 nM, 311 nM and 8 nM, respectively.

Turning to `CC(C)C[C@H](NC(=O)[C@H](Cc1ccccc1)NC(=O)c1cnccn1)B(O)O` [BORTEZOMIB], the concentration for half-maximal inhibition (IC50) in the series with NCI-H727 [2] was determined as 25 nM; in the series with NCI-H23, 10 nM. Also, the “Ratio IC50” value in [6] is listed as 2.5.

In the case of `CCCCCCC(=O)N[C@@H](C)C(=O)N[C@@H](CC(C)C)C(=O)[C@@]1(CO)CO1`, the IC50 in the series on NCI-H727 [2] came out at 690 nM; in the series on NCI-H23, 580 nM; in [5], 310 nM; in [1], 1700 nM; in series [8], 36 nM.

`CC(=O)N[C@@H](CSC(=O)[C@]1([C@@H](O)C(C)C)NC(=O)[C@H](C)[C@@H]1O)C(=O)O` [LACTACYSTIN]: the IC50 was over 100000 nM with NCI-H727 [2] and 5230 nM in the series with NCI-H23. Also, the “Ratio IC50” value in series [6] was over 19.

With `COCOC[C@]1(C(=O)[C@H](CC(C)C)NC(=O)[C@H](Cc2ccccc2)NC(=O)[C@H](CC(C)C)NC(=O)[C@H](CCc2ccccc2)NC(=O)CN2CCOCC2)CO1`, the half-maximal inhibitory concentration (IC50) in series [1] was over 1000 nM.
